# Screening results: PubChem, Broad Institute
# Hits are enriched below; roughly 3.3% of the tested compounds scored in any of these assays.
# C2C12 statin: suppressors of statin myotoxicity in C2C12 myotubes, primary screen, cell-based, single point, plate reader; C2C12 myotubes + simvastatin, ATP luminescence, 48 h; scaled: DMSO 0, geranylgeraniol control 100; rescue of ATP level, % at 7.49 µM; hit rate 0.78% among 330,000; AID 602340, 2012;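 active = mean ATP rescue above about 67%, or every replicate alone reaching that limit, limit read from the data, passing the limit was not always enough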;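 also: myotubes were challenged with 10 µM simvastatin during compound exposure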
# E-selectin induc: E-selectin induction in HUVECs, primary screen, imaging, HUVEC, immunofluorescence imaging, single point. activation, % at 7.58 µM. hit rate 0.37% among 260,000. P16581. normalized: neutral wells 0, TNF-alpha wells 100;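 active = mean E-selectin-positive cell signal at least 10% of the positive control, reached in at least 60% of replicates, without over 20% cell loss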
#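 Read-out: % PE-positive cells | Test system: HUVEC | Doses: One compound dose added by pin transfer | Buffer or medium: EGM-2 over gelatin coat | Signal: Immunofluorescence imaging | Benchmarks: TNF-alpha, DMSO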
# Xi reactivation: activators of inactive X chromosome reactivation, primary screen, imaging, XiGFP fibroblasts, GFP high-content imaging, set 2; hit rate 0.055% among 360,000; activation, % at 7.58 µM; XiGFP mouse fibroblasts, % GFP-positive cells imaging, 3 d; cells co-treated with 5-aza-dC sensitizer; scaled so ellipticine positive control = 100%; AID 743238, 2013;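 active = mean normalized replicate activation at least 10% and every replicate at or above 10%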;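 also: 0% = median of on-plate neutral control wells and 100% = ellipticine 6 µM median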
#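 Schedule: 3 d treatment, 15 min room-temperature fixation; system: 68-5-11 XiGFP fibroblast line; buffer or medium: DMEM plus 5-aza-dC sensitizer; control set: ellipticine 6 µM positive control; compound: one concentration, pinned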
# FGF22 binding: binders of human FGF22 protein, primary screen, FGF22 synaptogenesis inhibitor project, biophysical, thermal shift, single point. activity (Tm shift, normalised), % at 9.99 µM. hit rate 1.5% among 340,000. recombinant FGF22 thermal shift, SYPRO orange fluorescence; percent of sucrose octasulfate shift, DMSO zero;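 active = mean Tm shift, scaled 0 neutral to 100 positive control, at about 1.3% or above, every replicate too, limit read from the data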
# Target sequence (Q9HCT0 whole entry, looked up): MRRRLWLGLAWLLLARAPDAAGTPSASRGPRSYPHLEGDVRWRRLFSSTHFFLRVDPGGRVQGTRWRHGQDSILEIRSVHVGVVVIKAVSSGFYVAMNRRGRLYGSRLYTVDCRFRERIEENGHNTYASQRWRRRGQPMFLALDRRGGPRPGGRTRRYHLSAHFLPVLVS
# DENV2 CPE rescue: inhibitors of DENV2 cytopathic effect, primary screen, cell-based, plate reader, single concentration | DENV2-infected cells, cytopathic effect rescue | CPE inhibition, % at 9.99 µM | hit rate 1.7% among 350,000 | AID 651640, 2012; in the data active = CPE inhibition above about 20%, passing the limit was not always enough; tested in BHK-21 cells;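 also: 0% = median of neutral control wells and 100% = median of positive control wells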
# PglD inh: C. jejuni PglD acetyltransferase inhibitors, primary screen, biochemical, DTNB colorimetric, single point. UDP-N-acetylbacillosamine N-acetyltransferase PglD (Campylobacter jejuni). purified PglD enzyme, DTNB colorimetric CoA detection. inhibition, % at 12.5 µM. hit rate 0.098% among 360,000. AID 602405, 2012; in the data active = inhibition above about 16%, passing the limit was not always enough
# The depositor's hits bear a star; ? = inconclusive; . = no result shown; ! = not active in a repeat.
SMILES,C2C12 statin,E-selectin induc,Xi reactivation,FGF22 binding,DENV2 CPE rescue,PglD inh
CC(=O)N[C@@H]1CC[C@H](CCNC(=O)C2CC2)O[C@@H]1CO,0,0,0,0,9,-2
Cc1ccc(-n2sc3ccccc3c2=O)cc1S(=O)(=O)N1CCCCC1,-108,0,0,0,13,22*
COc1ccc(NC(=O)c2ccccc2F)cc1Cl,-60,.,.,.,.,0
C[C@H]1CN([C@@H](C)CO)C(=O)Cc2cc(NC(=O)Nc3cccc4ccccc34)ccc2O[C@H]1CN(C)Cc1ccc(C(F)(F)F)cc1,-32,.,1,0,33*,2
O=C(C[C@@H]1CC[C@H](NC(=O)CC2CC2)[C@@H](CO)O1)NCc1ccccc1,.,0,0,.,-5,.
COc1ccc(NC(=O)N(C)C[C@@H]2OCCCC[C@H](C)Oc3ccc(NS(=O)(=O)c4ccc(C)cc4)cc3C(=O)N([C@H](C)CO)C[C@H]2C)cc1,.,.,0,.,-7,17*
CC(=O)c1cccc(S(=O)(=O)Nc2ccc3nc(C)sc3c2)c1,-2,1,0,0,?,3
C[C@@H]1CCCCO[C@H](CN(C)Cc2ccccc2)[C@H](C)CN([C@H](C)CO)C(=O)c2cc(NC(=O)CCC(F)(F)F)ccc2O1,-30,0,0,0,37*,1
CC(C)[C@H]1COCCS(=O)(=O)N1Cc1ccc(Cl)cc1,-3,.,0,0,0,2
CCOc1cc(/C=N/NC(=O)c2ccc3c(c2)OCCO3)cc(Br)c1O,4,.,0,42,11,0
C[C@H](CO)N1C[C@H](C)[C@@H](CN(C)Cc2ccc(Cl)c(Cl)c2)OCCCC[C@H](C)Oc2ccc(NS(=O)(=O)c3ccccc3)cc2C1=O,.,0,-1,1,1,-1
O=C([C@@H]1[C@@H](CO)[C@@H]2Cn3c(ccc(-c4ccccc4)c3=O)[C@H]1N2)N1CCCCC1,-2,0,0,0,?,4
COc1ccc(CC(=O)Nc2cc(C)on2)cc1OC,111*,.,.,.,.,-5
C[C@H]1CN([C@@H](C)CO)C(=O)c2ccccc2-c2ccccc2CO[C@@H]1CN(C)C(=O)Nc1ccccc1C(F)(F)F,24,-2,0,0,-1,0
O=C(CCCCCCCCC(=O)N/N=C/c1ccco1)N/N=C/c1ccco1,-1,.,0,43*,3,5
CN1CCn2cnc(C(=O)NCc3ccc(CNC(=O)OC(C)(C)C)cc3)c2C1=O,7,0,0,0,-6,2
C=CCn1c(SCC(C)=O)nc2sc3c(c2c1=O)CCC3,7,0,0,0,-1,-1
CCCN1[C@@H]2c3ccc(C4=CCCC4)c(=O)n3C[C@@H]2[C@@H](CO)[C@@H]1C(=O)NC1Cc2ccccc2C1,8,0,0,.,1,3
O=S(=O)(Nc1cccc(S(=O)(=O)N2CCCC2)c1)c1ccccc1F,6,.,0,0,-3,-6
O=S(=O)(c1ccc(F)cc1)N1CC[C@@H]2[C@H]1c1cc(-c3ccc(F)cc3)ccc1N[C@@H]2CO,33,-1,0,0,86*,-5
NC(=O)C1CCN(C(=O)C2CC(=O)N(c3ccc4c(c3)OCCO4)C2)CC1 (stereo not given),-1,3,0,0,24*,1
CO[C@@H]1CN(C)C(=O)c2ccc(NC(C)=O)cc2OC[C@H](C)N(C(=O)C2CCCCC2)C[C@H]1C,-2,0,0,0,-2,-1
Cn1c(SCC(=O)N2CCCC2)nc2c(c1=O)SCC2,8,0,0,0,59*,-3
CC(=O)N1[C@@H]2CN(C(=O)NC(C)C)C[C@H]1C2c1ccc(Br)cc1 (stereo not given in full),.,.,0,.,.,.
CC(C)(C)c1ccc(S(=O)(=O)NC(=O)C2(C)CCN2C(=O)Cc2cccc3ccccc23)cc1 (stereo not given),7,1,0,6.1*,11,-4
SMILES,C2C12 statin,E-selectin induc,Xi reactivation,FGF22 binding,DENV2 CPE rescue,PglD inh
CO[C@@H]1CN(C)C(=O)c2ccc(NC(=O)Nc3ccc(F)cc3)cc2OC[C@@H](C)N(C(=O)c2ccc(F)cc2)C[C@H]1C,2,44*,0,0,-3,2
CC1(C)C(=O)Nc2ccccc2N1C(=O)COC(=O)C12CC3CC(CC(O)(C3)C1)C2,89*,0,.,.,.,2
C[C@@H]1CN([C@@H](C)CO)C(=O)Cc2cc(NC(=O)Cn3cnnn3)ccc2O[C@H]1CN(C)C(=O)Nc1ccc(F)cc1,27,86*,0,.,.,.
O=C(c1cccc(Oc2ccc([N+](=O)[O-])cc2)c1)N1CCOCC1,6,-1,0,-2,97*,-1
O=C(NC(=S)Nc1ccc(S(=O)(=O)Nc2ccccc2)cc1)C1CC1,.,0,0,43*,.,.
Cc1ccc(NC(=S)NC(=O)C2CCC2)cc1C,-18,-1,0,0,69*,1
